Experimental data pooled from the literature.
Lines come from different studies, so protocols differ. Values after ≈ are worked out from the molar mass of the structure shown.

| Compound | target or system | assay | system | setting | quantity | result |
| --- | --- | --- | --- | --- | --- | --- |
| O=C(Nc1cnc(Cl)c(Cl)c1)c1cc([N+](=O)[O-])c(F)cc1F | Leishmania mexicana | parasite growth | J774.A1 | intracellular, amastigote | EC50 | 220 nM |
| CN(C[C@H](O)[C@@H](O)[C@H](O)[C@H](O)CO)C(=O)N[C@]12CCC(C)(C)C[C@H]1C1=CC[C@@H]3[C@@]4(C)CC[C@@H]5OC(C)(C)OC[C@@]5(C)[C@@H]4CC[C@@]3(C)[C@]1(C)CC2 | Leishmania mexicana | parasite growth, resazurin | – | 50 µM, amastigote | inhibition | 99% |
| COc1c2ccoc2cc2oc(=O)ccc12 | – | tubulin polymerisation, inhibitor | – | 10 µM | inhibition | 22.5% |
| C[C@H](O)[C@H](O)[C@@H](O)[C@@H](O)[C@@H]1OC[C@@]2(C)[C@@H]3CC[C@]4(C)[C@H](CC=C5[C@@H]6CC(C)(C)CC[C@]6(C(=O)O)CC[C@]54C)[C@@]3(C)CC[C@@H]2O1 | Leishmania mexicana | parasite growth, resazurin | – | 50 µM, amastigote | inhibition | 100% |
| O=C1NC(=S)N/C1=C\c1ccc(-c2ccc(N(c3ccccc3)c3ccccc3)cc2)cc1 | Staphylococcus epidermidis | microbial killing, broth dilution | ATCC12228 | – | MBC | > 1000 µg/mL |
| CC1(C)CC[C@]2(C(=O)OCc3ccccc3[N+](=O)[O-])CC[C@]3(C)C(=CC[C@@H]4[C@@]5(C)CC[C@H](O)[C@@](C)(CO)[C@@H]5CC[C@]43C)[C@@H]2C1 | Leishmania mexicana | parasite growth, resazurin | – | 50 µM, amastigote | inhibition | 100% |
| O=C1NC(=S)S/C1=C\c1ccc(-c2ccc(N(c3ccccc3)c3ccccc3)cc2)cc1 | Staphylococcus epidermidis | microbial killing, broth dilution | ATCC12228 | – | MBC | 250 µg/mL (≈ 538 µM) |
| CC[C@H](CC[C@@H](C)[C@H]1CC[C@H]2[C@@H]3CC=C4C[C@@H](O[C@@H]5O[C@H](CO)[C@@H](O)[C@H](O)[C@H]5O)CC[C@]4(C)[C@H]3CC[C@]12C)C(C)C | – | tubulin polymerisation, inhibitor | – | 10 µM | inhibition | 14.4% |
| Cc1ccc(-c2nc3ccccc3s2)cc1NC(=O)c1cc([N+](=O)[O-])ccc1Cl | Leishmania mexicana | parasite growth | J774.A1 | intracellular, amastigote | EC50 | > 10000 nM |
| O=C(O)CN1C(=O)/C(=C/c2ccc(-c3ccc(N(c4ccccc4)c4ccccc4)cc3)c3ccccc23)SC1=S | Staphylococcus epidermidis | microbial growth, broth dilution | ATCC12228 | – | MIC | 500 µg/mL (≈ 873 µM) |
| CC(=O)O[C@@H]1c2c(ccc3ccc(=O)oc23)OC(C)(C)[C@@H]1OC(=O)C1(C)OC1C (some centres unmarked) | – | tubulin polymerisation, inhibitor | – | 10 µM | inhibition | 32.8% |
| CO[C@H]1O[C@H]([C@@H]2OC[C@@]3(C)[C@@H]4CC[C@]5(C)[C@H](CC=C6[C@@H]7CC(C)(C)CC[C@]7(C(=O)O)CC[C@]65C)[C@@]4(C)CC[C@@H]3O2)[C@@H](O)[C@H](O)[C@H]1O | Leishmania mexicana | parasite growth, resazurin | – | 50 µM, amastigote | inhibition | 96.6% |
| CC(=O)OC1c2c(ccc3ccc(=O)oc23)OC(C)(C)C1OC(=O)C(C)(O)C(C)O (centres unmarked) | – | tubulin polymerisation, inhibitor | – | 10 µM | inhibition | 33.8% |
| O=C(O)CN1C(=O)/C(=C/c2ccc(-c3ccc(N(c4ccccc4)c4ccccc4)cc3)c3ccccc23)NC1=S | Staphylococcus epidermidis | microbial killing, broth dilution | ATCC12228 | – | MBC | > 1000 µg/mL |
| O=c1c(O)c(-c2ccc(O)cc2)oc2cc(O)cc(O)c12 | – | tubulin polymerisation, inhibitor | – | 10 µM | inhibition | 15% |
| O=C1NC(=S)N/C1=C\c1ccc(-c2ccc(N(c3ccccc3)c3ccccc3)cc2)c2ccccc12 | Staphylococcus epidermidis | microbial killing, broth dilution | ATCC12228 | – | MBC | > 1000 µg/mL |
| COC(=O)[C@]12CCC(C)(C)C[C@H]1C1=CC[C@@H]3[C@@]4(C)CC[C@@H]5O[C@H]([C@H](O)[C@@H](O)[C@H](O)[C@H](O)CO)OC[C@@]5(C)[C@@H]4CC[C@@]3(C)[C@]1(C)CC2 | Leishmania mexicana | parasite growth, resazurin | – | 50 µM, amastigote | inhibition | 100% |
| O=C1NC(=S)S/C1=C\c1c2ccccc2c(-c2ccc(N(c3ccccc3)c3ccccc3)cc2)c2ccccc12 | Staphylococcus epidermidis | microbial killing, broth dilution | ATCC12228 | – | MBC | > 1000 µg/mL |
| CC1(C)CC[C@]2(C(=O)O)CC[C@]3(C)C(=CC[C@@H]4[C@@]5(C)CC[C@@H]6OCOC[C@@]6(C)[C@@H]5CC[C@]43C)[C@@H]2C1 | Leishmania mexicana | parasite growth, resazurin | – | 50 µM, amastigote | inhibition | 97.5% |
| C/C=C(/C)C(=O)O[C@@H]1[C@H](OC(C)=O)c2c(ccc3ccc(=O)oc23)OC1(C)C | – | tubulin polymerisation, inhibitor | – | 10 µM | inhibition | 24.8% |
| Cc1cc(Cl)c(Cl)cc1NC(=O)c1cc([N+](=O)[O-])c(F)cc1F | Leishmania mexicana | parasite growth | J774.A1 | intracellular, amastigote | EC50 | 340 nM |
| CC(=O)N1CCN(C(=O)N[C@]23CCC(C)(C)C[C@H]2C2=CC[C@@H]4[C@@]5(C)CC[C@@H]6OC(C)(C)OC[C@@]6(C)[C@@H]5CC[C@@]4(C)[C@]2(C)CC3)CC1 | Leishmania mexicana | parasite growth, resazurin | – | 50 µM, amastigote | inhibition | 100% |
| O=c1ccc2cc3ccoc3cc2o1 | – | tubulin polymerisation, inhibitor | – | 10 µM | inhibition | 30.1% |
